# From ChEMBL document CHEMBL1155273, “Search for new pharmacophores for antimalarial activity. Part III: synthesis and bioevaluation of new 6-thioureido-4-anilinoquinazolines” (Eur J Med Chem, 2009)
# Active and inactive are the calls of the source. The rule behind the calls is not given here.
# Key:
# [1] = system: Plasmodium falciparum; assay: Antimalarial activity against chloroquine-sensitive Plasmodium falciparum 3D7; format: functional, organism-based
# [2] = Selectivity index, ratio of CC50 for african green monkey (Cercopithecus aethiops) Vero cells to IC50 for chloroquine-sensitive Plasmodium falciparum 3D7; format: functional
# [3] = system: Plasmodium yoelii nigeriensis; assay: Antimalarial activity against multidrug-resistant Plasmodium yoelii nigeriensis infected Swiss mice (Mus musculus) assessed as suppression in parasitaemia at 100 mg/kg, perorally for 4 days measured on day 4; format: functional; settings: 96 h, route oral
# Method in brief: (§1)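 Swiss mice infected on day 0 with P. yoelii nigeriensis MDR (N67, chloroquine-resistant) parasitized cells. Groups of five mice received the test compound orally as an aqueous suspension at 50 or 100 mg/kg from day 0 to 4; five controls received vehicle only. Parasitaemia was read from tail-vein thin blood smears on days 4, 7, 14, 21 and 28, or until death.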
# [4] = system: Plasmodium yoelii nigeriensis; assay: Antimalarial activity against multidrug-resistant Plasmodium yoelii nigeriensis infected Swiss mice (Mus musculus) assessed as suppression in parasitaemia at 100 mg/kg, perorally for 4 days measured on day 7; format: functional; settings: route oral; method in brief: as §1
# [5] = system: Plasmodium yoelii nigeriensis; assay: Antimalarial activity against multidrug-resistant Plasmodium yoelii nigeriensis infected Swiss mice (Mus musculus) assessed as survival at 100 mg/kg, perorally for 4 days measured on day 28; format: functional; settings: route oral; method in brief: as §1
# [6] = system: Plasmodium yoelii nigeriensis; assay: Antimalarial activity against multidrug-resistant Plasmodium yoelii nigeriensis infected Swiss mice (Mus musculus) assessed as survival at 100 mg/kg, perorally for 4 days measured on day 7; format: functional, organism-based; parameters: dose 100 mg/kg; method in brief: as §1
SMILES,MIC [1] [µg/mL],IC50 [1] [µg/mL],Ratio CC50/IC50 [2],further results
COc1ccc(Nc2ncnc3ccc(NC(=S)Nc4cccc5ccccc45)cc23)cc1OC,2,0.207,133.8,–
COc1ccc(Nc2ncnc3ccc(NC(=S)Nc4ccc(Br)cc4)cc23)cc1OC,2,0.683,85.7,–
S=C(Nc1cccc(Cl)c1)Nc1ccc2ncnc(Nc3cccc(Cl)c3)c2c1,2,0.0088,556.3,inhibition in vivo at 100 mg/kg [3]: 77.2%; inhibition in vivo at 100 mg/kg [4]: 16.1%
COc1ccc(Nc2ncnc3ccc(NC(=S)Nc4cccc5ccccc45)cc23)cc1,10,–,–,–
COc1ccc(Nc2ncnc3ccc(NC(=S)Nc4cccc(Cl)c4)cc23)cc1OC,10,–,–,–
S=C(Nc1ccccc1)Nc1ccc2ncnc(Nc3ccccc3)c2c1,2,–,–,–
COc1cccc(Nc2ncnc3ccc(NC(=S)Nc4ccc(Br)cc4)cc23)c1,1,0.106,187,Activity [5]: 50%; inhibition in vivo at 100 mg/kg [3]: 100%; inhibition in vivo at 100 mg/kg [4]: 99.9%
COc1ccc(Nc2ncnc3ccc(NC(=S)Nc4ccccc4)cc23)cc1,2,0.243,80.4,–
COc1ccc(Nc2ncnc3ccc(NC(=S)Nc4ccc(Cl)cc4)cc23)cc1,> 10,–,–,–
COc1ccc(Nc2ncnc3ccc(NC(=S)Nc4ccc(Cl)cc4)cc23)cc1OC,10,–,–,–
Fc1cccc(NC(=S)Nc2ccc3ncnc(Nc4cccc(Cl)c4)c3c2)c1,10,–,–,inhibition in vivo at 100 mg/kg [3]: 85.7%; inhibition in vivo at 100 mg/kg [4]: 61.1%
S=C(Nc1ccc2ncnc(Nc3ccccc3)c2c1)Nc1cccc2ccccc12,2,–,–,–
S=C(Nc1ccc2ncnc(Nc3cccc(Cl)c3)c2c1)Nc1cccc2ccccc12,10,–,–,–
COc1cccc(Nc2ncnc3ccc(NC(=S)Nc4cccc5ccccc45)cc23)c1,10,–,–,–
COc1cccc(Nc2ncnc3ccc(NC(=S)Nc4cccc(Cl)c4)cc23)c1,2,0.0115,1615.3,inhibition in vivo at 100 mg/kg [3]: 46.5%; inhibition in vivo at 100 mg/kg [4]: 28.4%
FC(F)(F)c1cccc(Nc2ncnc3ccc(NC(=S)Nc4ccc(Br)cc4)cc23)c1,2,0.0392,67.1,Activity [6]: inactive; inhibition in vivo at 100 mg/kg [3]: 9.78%
COc1ccc(Nc2ncnc3ccc(NC(=S)Nc4ccc(Br)cc4)cc23)cc1,2,0.0502,114.9,–

# Now from value to compound, other results behind:
MIC [1] [µg/mL],IC50 [1] [µg/mL],SMILES,Ratio CC50/IC50 [2],further results
2,–,S=C(Nc1ccc(Cl)cc1)Nc1ccc2ncnc(Nc3ccccc3)c2c1,–,–
> 10,–,N#Cc1cccc(NC(=S)Nc2ccc3ncnc(Nc4ccccc4)c3c2)c1,–,–
10,–,Fc1cccc(NC(=S)Nc2ccc3ncnc(Nc4cccc(C(F)(F)F)c4)c3c2)c1,–,–
10,–,FC(F)(F)c1cccc(Nc2ncnc3ccc(NC(=S)Nc4cccc(Cl)c4)cc23)c1,–,–
2,0.385,COc1ccc(Nc2ncnc3ccc(NC(=S)Nc4cccc(F)c4)cc23)cc1OC,63.7,–
2,0.443,N#Cc1cccc(NC(=S)Nc2ccc3ncnc(Nc4cccc(C(F)(F)F)c4)c3c2)c1,5.5,–
> 10,–,COc1ccc(Nc2ncnc3ccc(NC(=S)Nc4cccc(Cl)c4)cc23)cc1,–,–
2,0.303,COc1ccc(Nc2ncnc3ccc(NC(=S)Nc4ccccc4)cc23)cc1OC,90,–
10,–,FC(F)(F)c1cccc(Nc2ncnc3ccc(NC(=S)Nc4cccc5ccccc45)cc23)c1,–,–
2,0.813,S=C(Nc1cccc(Cl)c1)Nc1ccc2ncnc(Nc3ccccc3)c2c1,29,–
10,–,S=C(Nc1ccc(Br)cc1)Nc1ccc2ncnc(Nc3ccccc3)c2c1,–,–
2,0.526,S=C(Nc1ccc(Br)cc1)Nc1ccc2ncnc(Nc3cccc(Cl)c3)c2c1,1,–
1,0.021,COc1cccc(Nc2ncnc3ccc(NC(=S)Nc4cccc(C#N)c4)cc23)c1,453,–
10,–,COc1cccc(Nc2ncnc3ccc(NC(=S)Nc4ccc(Cl)cc4)cc23)c1,–,–
10,–,S=C(Nc1ccc(Cl)cc1)Nc1ccc2ncnc(Nc3cccc(Cl)c3)c2c1,–,–
2,0.792,Fc1cccc(NC(=S)Nc2ccc3ncnc(Nc4ccccc4)c3c2)c1,70.3,–
10,–,FC(F)(F)c1cccc(Nc2ncnc3ccc(NC(=S)Nc4ccc(Cl)cc4)cc23)c1,–,–
2,0.258,COc1cccc(Nc2ncnc3ccc(NC(=S)Nc4ccccc4)cc23)c1,38.7,–
2,0.992,FC(F)(F)c1cccc(Nc2ncnc3ccc(NC(=S)Nc4ccccc4)cc23)c1,69,–
10,–,S=C(Nc1ccccc1)Nc1ccc2ncnc(Nc3cccc(Cl)c3)c2c1,–,–
> 10,–,COc1ccc(Nc2ncnc3ccc(NC(=S)Nc4cccc(C#N)c4)cc23)cc1,–,–
> 10,–,N#Cc1cccc(NC(=S)Nc2ccc3ncnc(Nc4cccc(Cl)c4)c3c2)c1,–,–
2,0.0532,COc1ccc(Nc2ncnc3ccc(NC(=S)Nc4cccc(F)c4)cc23)cc1,206.4,–
1,0.0267,COc1cccc(Nc2ncnc3ccc(NC(=S)Nc4cccc(F)c4)cc23)c1,510.7,–
10,–,COc1ccc(Nc2ncnc3ccc(NC(=S)Nc4cccc(C#N)c4)cc23)cc1OC,–,–
